Reference: ChEMBL document CHEMBL1121809, “Cyclic guanidines. 14. Imidazo[1,2-a]thienopyrimidin-2-one derivatives as blood platelet aggregation inhibitors” (J Med Chem, 1981)

How the values were obtained:
Rattus norvegicus [1] = organism: Rattus norvegicus; experiment: In vitro inhibition of ADP-induced blood platelet aggregation; assay type: functional
Procedure, shortened: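 Rat carotid citrated blood was spun at 230g for 7 min to give PRP, adjusted with PPP to about 5 × 10⁵ platelets/μL. Compound in saline or MeOH was added before 10 μM ADP in Tris-HCl/NaCl pH 7.4 with CaCl₂. Aggregation was read at 30 °C, 1100 rpm, as maximal ΔA. EC50 is the concentration giving 50% inhibition.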

Rattus norvegicus [2] = organism: Rattus norvegicus; experiment: In vitro inhibition of collagen-induced blood platelet aggregation; assay type: functional
Procedure, shortened: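 Rat PRP (about 5 × 10⁵ platelets/μL) was preincubated with compound added in saline or MeOH. Aggregation was started with bovine tendon collagen suspension in Tris buffer (absorbance 0.270 at 420 nm; lag 2–3 min). Read at 30 °C, 1100 rpm, as initial maximal rate ΔA/min. EC50 is the concentration giving 50% inhibition.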

Rattus norvegicus [3] = organism: Rattus norvegicus; experiment: Inhibition of collagen-induced blood platelet aggregation in rat after 24 hr; assay type: functional
Procedure, shortened: (§1)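 Fasted rats received one oral 50 mg/kg dose in 0.5% Tween 80, and PRP was prepared 3, 6 or 24 h later; vehicle controls were bled at 3 h. Collagen-induced aggregation was read as initial maximal rate ΔA/min at 30 °C. Percent inhibition is versus controls; 5–7 animals, mean ± SD.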

Rattus norvegicus [4] = organism: Rattus norvegicus; experiment: Inhibition of collagen-induced blood platelet aggregation in rat after 3 hrs; assay type: functional; procedure, shortened: as §1
Rattus norvegicus [5] = organism: Rattus norvegicus; experiment: Inhibition of collagen-induced blood platelet aggregation in rat after 6 hrs; assay type: functional; procedure, shortened: as §1
Rattus norvegicus [6] = experiment: Ex vivo inhibition of collagen-induced blood platelet aggregation in rat was measured 2 hr after administration of vehical alone; assay type: functional
Procedure, shortened: (§2)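 Overnight-fasted rats were dosed orally at (50 mg/10 mL)/kg in 0.5% Tween 80; controls got vehicle at 10 mL/kg. PRP was made from carotid citrated blood 2 h later under pentobarbital. Collagen suspension (absorbance 0.270 at 420 nm) drove aggregation at 30 °C, 1100 rpm. Read-out was the initial maximal rate of absorbance fall (ΔA/min). Inhibition percent is versus controls; 5–7 rats, mean ± SD.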

Rattus norvegicus [7] = experiment: (§3) Ex vivo inhibition of collagen-induced blood platelet aggregation in rat was measured 2 hr after oral administration of 50 mg/kg; assay type: functional; design: scale not given here; procedure, shortened: as §2
Rattus norvegicus [8] = organism: Rattus norvegicus; experiment: Inhibition of ADP-induced blood platelet aggregation in rat after 3 hr; assay type: functional
Procedure, shortened: (§4)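 This is an ex vivo time course after a single oral 50 mg/kg dose in 0.5% Tween 80 to fasted rats, with PRP made at 3, 6 or 24 h; controls got vehicle 3 h before blood collection. ADP (10 μM) aggregation was read as extent ΔA at 30 °C. Percent inhibition is versus controls; 5–7 animals, mean ± SD.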

Rattus norvegicus [9] = organism: Rattus norvegicus; experiment: Inhibition of ADP-induced blood platelet aggregation in rat after 6 hr; assay type: functional; procedure, shortened: as §4
Rattus norvegicus [10] = experiment: as §3; assay type: functional; procedure, shortened: as §2
Rattus norvegicus [11] = organism: Rattus norvegicus; experiment: Inhibition of ADP-induced blood platelet aggregation in rat after 24 hr; assay type: functional; procedure, shortened: as §4
Rattus norvegicus [12] = experiment: Effect on systolic blood pressure in rat after an oral dose at 50 mg/kg (1h after dose); assay type: functional, Artery
Procedure, shortened: (§5)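 Male Wistar-Imamichi rats, 250 g, were given the compound orally at (50 mg/7.5 mL)/kg as a suspension in 0.5% CMC or 0.5% Tween 80. Systolic pressure and heart rate were taken by tail-cuff after prewarming at 55–60 °C for 3 min, before dosing and at set times after. Five rats per group, mean ± SD. Pressure is reported as decrease and heart rate as percent change.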

Rattus norvegicus [13] = experiment: Effect on systolic blood pressure in rat after an oral dose at 50 mg/kg (3h after dose); assay type: functional, Artery; procedure, shortened: as §5
Rattus norvegicus [14] = experiment: Effect on systolic blood pressure in rat after an oral dose at 50 mg/kg (5h after dose); assay type: functional, Artery; procedure, shortened: as §5
Rattus norvegicus [15] = experiment: Effect on systolic blood pressure in rat after an oral dose at 50 mg/kg; assay type: functional, Artery; procedure, shortened: as §5
Rattus norvegicus [16] = experiment: Effect on heart rate in rat after an oral dose at 50 mg/kg (3h after dose); assay type: functional; procedure, shortened: as §5
Rattus norvegicus [17] = experiment: Effect on heart rate in rat after an oral dose at 50 mg/kg (4h after dose); assay type: functional; procedure, shortened: as §5
Rattus norvegicus [18] = experiment: Effect of compound on heart rate in rat after an oral dose at 50 mg/kg; assay type: functional; procedure, shortened: as §5
Rattus norvegicus [19] = experiment: Effect on heart rate in rat after an oral dose at 50 mg/kg (1h after dose); assay type: functional; procedure, shortened: as §5

| Structure (SMILES) | EC50 (Rattus norvegicus [1]) [µM] | EC50 (Rattus norvegicus [2]) [µM] | Delta A/min (Rattus norvegicus [6]) | Delta A/min (Rattus norvegicus [7]) | Delta A/min (Rattus norvegicus [10]) | further results |
| --- | --- | --- | --- | --- | --- | --- |
| Cl.O=C1CN2C=c3c4c(sc3=NC2=N1)CCCC4 | 250 | 84 | 0.183 | 0.047 ΔA/min |  | Delta A/min (Rattus norvegicus [3]): 0.185; Delta A/min (Rattus norvegicus [4]): 0.068; Delta A/min (Rattus norvegicus [5]): 0.195 |
| CCCc1sc2c(c1C)CN1CC(=O)NC1=N2.Cl | 0.58 | 0.08 |  |  | 0.09 ΔA/min | Delta A/min (Rattus norvegicus [8]): 0.128; Delta A/min (Rattus norvegicus [9]): 0.154; Delta A/min (Rattus norvegicus [3]): 0.242; Delta A/min (Rattus norvegicus [4]): 0.09; Delta A/min (Rattus norvegicus [5]): 0.213 |
| Cc1cc2c(s1)N=C1NC(=O)C(C)N1C2 (stereo not given) | 230 | 10 |  |  |  |  |
| CC1CCCc2c1sc1c2CN2C(=NC(=O)C2C)N1.Cl (stereo not given) | 3 | 0.03 | 0.183 | 0.047 ΔA/min |  |  |
| Cc1sc2c(c1C)CN1C(=N2)NC(=O)C1C.Cl (stereo not given) | 20 | 0.13 | 0.183 | 0.076 ΔA/min |  |  |
| Cc1sc2c(c1Cl)CN1CC(=O)NC1=N2.Cl | 36 | 17 |  |  | 0.28 ΔA/min |  |
| CCCCC1C(=O)NC2=Nc3sc4c(c3CN21)CCCC4 (stereo not given) | > 250 | > 250 |  |  |  |  |
| Cc1cc2c(s1)NC1=NC(=O)CN1C2.Cl | 125 | 35 |  |  | 0.162 ΔA/min |  |
| Cl.O=C1CN2Cc3c(sc4c3CCCCC4)N=C2N1 | 18 | 0.17 |  |  | 0.202 ΔA/min |  |
| Cl.O=C1CN2Cc3c(sc4c3CCC(OCc3ccccc3)C4)N=C2N1 (stereo not given) | 4.2 | 2.2 | 0.117 | 42000 |  |  |
| CCCCCc1sc2c(c1C)CN1CC(=O)NC1=N2.Cl | 2 | 0.19 |  |  | 0.002 ΔA/min |  |
| Cl.O=C1CN2Cc3c(sc4c3CCSC4)N=C2N1 | 2 | 0.54 | 0.178 | 0 |  |  |
| CCCc1c(CC)sc2c1CN1CC(=O)NC1=N2.Cl | 3 | 2.2 |  |  | 0.008 ΔA/min |  |
| Cl.O=C1CN2Cc3c(sc4ccccc34)N=C2N1 | 5.3 | 0.15 | 0.183 | 0.092 ΔA/min |  |  |
| O=C1CN2Cc3c(sc4c3CCCC4Cc3ccccc3)N=C2N1 (stereo not given) | 160 | 4 |  |  |  |  |
| Cc1c(Cl)sc2c1CN1CC(=O)NC1=N2.Cl | 4.2 | 1.9 |  |  | 0.222 ΔA/min | Delta A/min (Rattus norvegicus [11]): 0.122; Delta A/min (Rattus norvegicus [8]): 0.106; Delta A/min (Rattus norvegicus [9]): 0.121; Delta A/min (Rattus norvegicus [3]): 0.166; Delta A/min (Rattus norvegicus [4]): 0.077; Delta A/min (Rattus norvegicus [5]): 0.166 |
| Cc1cc2c(s1)CN1CC(=O)NC1=N2.Cl | 250 | 12 | 0.228 | 0.217 ΔA/min |  |  |
| Cc1csc2c1CN1CC(=O)NC1=N2.Cl | 19 | 15 |  |  | 0.188 ΔA/min |  |
| CN1C(=O)CN2Cc3c(sc4c3CCCC4)N=C21 | > 250 | > 250 |  |  |  |  |
| CCC1C(=O)NC2=Nc3sc4c(c3CN21)CCCC4 (stereo not given) | > 250 | 60 |  |  |  |  |

| Structure (SMILES) | EC50 (Rattus norvegicus [1]) [µM] | EC50 (Rattus norvegicus [2]) [µM] | Delta A/min (Rattus norvegicus [6]) | Delta A/min (Rattus norvegicus [7]) | Delta A/min (Rattus norvegicus [10]) | further results |
| --- | --- | --- | --- | --- | --- | --- |
| Cl.O=C1CN2Cc3c(sc4c3SCCC4)NC2=N1 | 1.2 | 0.16 | 0.171 | 0.125 ΔA/min |  |  |
| O=C1CN2Cc3ccsc3N=C2N1 | > 250 | > 250 |  |  |  |  |
| Cc1sc2c(c1Cl)CN1C(=N2)NC(=O)C1C (stereo not given) | 150 | 0.9 |  |  |  |  |
| CC1CCc2c(sc3c2CN2C(=N3)NC(=O)C2C)C1.Cl (stereo not given) | 32 | 0.2 | 0.207 | 152000 |  |  |
| CC1CCc2c(sc3c2CN2CC(=O)NC2=N3)C1.Cl (stereo not given) | 2 | 0.62 | 0.178 | 0 |  |  |
| O=C1CN2Cc3cscc3N=C2N1 | > 250 | 90 |  |  |  |  |
| Cl.O=C1CN2Cc3c(sc4c3CCOC4)N=C2N1 | 1.3 | 0.2 | 0.171 | 113000 |  |  |
| Cl.O=C1CN2Cc3c(sc4c3CCC(O)C4)N=C2N1 (stereo not given) | 2 | 0.1 | 0.117 | 2000 |  |  |
| CCOC(=O)N1CCc2c(sc3c2CN2CC(=O)NC2=N3)C1.Cl | 1.2 | 0.12 | 0.171 | 115000 |  | Delta A/min (Rattus norvegicus [3]): 30000; Delta A/min (Rattus norvegicus [4]): 120000; Delta A/min (Rattus norvegicus [5]): 0.072 |
| Cl.O=C1CN2Cc3sccc3N=C2N1 | > 250 | 10 | 0.308 | 0.256 ΔA/min |  |  |
| Cl.O=C1CN2Cc3c(-c4ccccc4)csc3NC2=N1 | 120 | 20 |  |  | 0.198 ΔA/min |  |
| Cl.O=C1CN2Cc3c(sc4c3CCc3ccccc3-4)N=C2N1 | 19 | 0.9 | 0.207 | 0.191 ΔA/min |  |  |
| Cl.O=C1CN2Cc3c(sc4c3CCC4)N=C2N1 | 40 | 0.25 |  |  | 0.072 ΔA/min |  |
| Cc1sc2c(c1C)CN1CC(=O)NC1=N2.Cl | 5 | 1 |  |  | 0.073 ΔA/min | Delta A/min (Rattus norvegicus [11]): 0.168; Delta A/min (Rattus norvegicus [8]): 0.173; Delta A/min (Rattus norvegicus [9]): 0.168; Delta A/min (Rattus norvegicus [3]): 0.164; Delta A/min (Rattus norvegicus [4]): 0.094; Delta A/min (Rattus norvegicus [5]): 0.153 |
| CN(C(=O)CCCOc1ccc2[nH]c(=O)ccc2c1)C1CCCCC1 [CILOSTAMIDE] | 12 | 1.2 |  |  |  | Decrease in blood pressure (Rattus norvegicus [12]): 1; Decrease in blood pressure (Rattus norvegicus [13]): -1; Decrease in blood pressure (Rattus norvegicus [14]): -1; Initial blood pressure (Rattus norvegicus [15]): 125 mmHg; Change in heart rate (Rattus norvegicus [16]): 20%; Change in heart rate (Rattus norvegicus [17]): 21%; Change in heart rate (Rattus norvegicus [18]): 26%; Change in heart rate (Rattus norvegicus [19]): 22% |
| CC(C)(C)C1CCc2c(sc3c2CN2CC(=O)NC2=N3)C1.Cl (stereo not given) | 27 | 0.25 | 0.117 | 4000 |  |  |
| Cl.Cl.O=C1CN2Cc3c(sc4c3CCN(Cc3ccccc3)C4)N=C2N1 | 13.5 | 29 | 0.186 | 121000 |  |  |
| CC1CCCc2c1sc1c2CN2CC(=O)N=C2N1.Cl (stereo not given) | 0.53 | 0.18 |  |  | 0 | Delta A/min (Rattus norvegicus [11]): 0.118; Delta A/min (Rattus norvegicus [8]): 0.053; Delta A/min (Rattus norvegicus [9]): 0.079; Delta A/min (Rattus norvegicus [3]): 0.116; Delta A/min (Rattus norvegicus [4]): 0; Delta A/min (Rattus norvegicus [5]): 0.036 |
| Cc1scc2c1CN1CC(=O)NC1=N2.Cl | 17 | 3.5 | 0.29 | 0.198 ΔA/min |  |  |
| O=C1CN2Cc3c(sc4c3COc3ccccc3-4)N=C2N1 | 34 | 1.6 |  |  |  |  |
